Test results from ChEMBL document CHEMBL1133006, “Synthesis and evaluation of several new (2-chloroethyl)nitrosocarbamates as potential anticancer agents” (J Med Chem, 2000).
Values after ≈ are worked out from the molar mass of the structure shown.

Key:
NCI-H23 [1] = assay: In vitro cytotoxicity was evaluated against lung NCI-H23 cells; type: functional, cell-based; conditions: Homo sapiens
Outline: (§1)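 Cells dispersed with trypsin/EDTA, suspended at 5 × 10⁴/mL and seeded in 96-well plates. Compounds dissolved in 100% DMSO, diluted in complete medium and added in 100-µL samples, eight replicate wells per concentration. Controls were mock, vehicle (DMSO in medium) and doxorubicin 200 µM. Incubation 72 h, read by XTT or neutral red uptake, IC₅₀ calculated in µM.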

SNB-7 [2] = assay: In vitro cytotoxicity was evaluated againstCNS SNB-7 cells; type: functional, cell-based; conditions: Homo sapiens; outline: as §1
SK-MEL-28 [3] = assay: In vitro cytotoxicity was evaluated against melanoma SK-MEL-28 cells; […]; type: functional, cell-based; conditions: Homo sapiens; outline: as §1
DLD-1 (Homo sapiens) [4] = assay: In vitro cytotoxicity was evaluated against colon DLD-1 cells
CAKI-1 (Homo sapiens) [5] = assay: In vitro cytotoxicity was evaluated against renal CAKI-1 cells; […]
Mus sp. [6] = species on record: Mus sp.; assay: Difference in the median of times poststaging for tumors of the treated (T) groups to double in mass twice compared to the median of the control (C) group; type: functional
Outline: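 M5076 sarcoma, 5 × 10⁶ cells implanted sc in B6C3F₁ mice (implantation = day 0). Compound given ip on days 10-14 at optimal dosage (≤LD10). T-C is the difference in median time after staging for treated versus control tumors to double in mass twice, in days.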

Mus sp. [7] = assay: Antitumor activity against subcutaneously implanted M5076 murine sarcoma in B6C3F1 mice (5x10E6) at 12.5 mg/kg on day 10 to 14, expressed tumor-free surv/total; 0/5; type: functional; conditions: route subcutaneous
Outline: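 B6C3F1 mice got 5 × 10⁶ M5076 sarcoma cells sc (implant day = day 0). Drug was given ip at 12.5 mg/kg/dose on days 10-14, 5 mice per group. Tumor-free survivors/total were recorded. T-C was the difference in median time after staging for tumors to double in mass twice, treated versus control.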

P388 [8] = assay: Antitumor activity was measured by % increase in life span (ILS) of CD2F1 mice implanted with P388 murine leukemia cell at a dose of 25 mg/kg; type: functional, Mus sp.; conditions: Mus musculus
P388 [9] = assay: Antitumor activity measured by % increase in life span (ILS) of CD2F1 mice implanted with murine leukemia cells expressed as net log cell kill; type: functional, Mus sp.
P388 [10] = assay: Antitumor activity against intraperitoneally implanted P388 murine leukemia in CD2F1 mice with 10E6 at 25 mg/kg on day 1, expressed tumor-free surv/total;0/5; type: functional, Mus sp.; conditions: route intraperitoneal
SNB-7 [11] = assay: In vitro cytotoxicity was evaluated againstCNS SNB-7 cells; 3 x 10E1; type: functional, cell-based; conditions: Homo sapiens; outline: as §1
DLD-1 (Homo sapiens) [12] = assay: In vitro cytotoxicity was evaluated against colon DLD-1 cells; 2 x 10E1
CAKI-1 (Homo sapiens) [13] = assay: In vitro cytotoxicity was evaluated against renal CAKI-1 cells; 2 x 10E1
SK-MEL-28 (Homo sapiens) [14] = assay: In vitro cytotoxicity was evaluated against melanoma SK-MEL-28 cells; 1 x 10e1; 1 x 10E1
DLD-1 [15] = assay: In vitro cytotoxicity was evaluated against colon DLD-1 cells; 4 x 10E1; type: functional, cell-based; conditions: Homo sapiens; outline: as §1
CAKI-1 (Homo sapiens) [16] = assay: In vitro cytotoxicity was evaluated against renal CAKI-1 cells
SK-MEL-28 (Homo sapiens) [17] = assay: In vitro cytotoxicity was evaluated against melanoma SK-MEL-28 cells; 3 x 10E1
NCI-H23 [18] = assay: In vitro cytotoxicity was evaluated against lung NCI-H23 cells; 1 x 10E1; type: functional, cell-based; conditions: Homo sapiens; outline: as §1
DLD-1 (Homo sapiens) [19] = assay: In vitro cytotoxicity was evaluated against colon DLD-1 cells; 1 x 10E1
CAKI-1 (Homo sapiens) [20] = assay: In vitro cytotoxicity was evaluated against renal CAKI-1 cells; 3 x 10E1
SK-MEL-28 (Homo sapiens) [21] = assay: In vitro cytotoxicity was evaluated against melanoma SK-MEL-28 cells; 2 x 10E1
NCI-H23 [22] = assay: In vitro cytotoxicity was evaluated against lung NCI-H23 cells; 3 x 10E1; type: functional, cell-based; conditions: Homo sapiens; outline: as §1
DLD-1 (Homo sapiens) [23] = assay: In vitro cytotoxicity was evaluated against colon DLD-1 cells; 3 x 10E1
SK-MEL-28 (Homo sapiens) [24] = assay: In vitro cytotoxicity was evaluated against melanoma SK-MEL-28 cells
CAKI-1 = assay: In vitro cytotoxicity was evaluated against renal CAKI-1 cells; 3 x 10E1; type: functional, cell-based; conditions: Homo sapiens; outline: as §1
DLD-1 [25] = assay: In vitro cytotoxicity was evaluated against colon DLD-1 cells; 2 x 10E1; type: functional, cell-based; conditions: Homo sapiens; outline: as §1
SK-MEL-28 [26] = assay: In vitro cytotoxicity was evaluated against melanoma SK-MEL-28 cells; 1 x 10E1; type: functional, cell-based; conditions: Homo sapiens; outline: as §1
SNB-7 [27] = assay: In vitro cytotoxicity was evaluated againstCNS SNB-7 cells; 1 x 10E1; type: functional, cell-based; conditions: Homo sapiens; outline: as §1

For `O=NN(CCCl)C(=O)OCc1ccccc1[N+](=O)[O-]`, the IC50 (NCI-H23 [1]) was 3 µg/mL (≈ 10.4 µM), the IC50 (SNB-7 [2]) was 1 µg/mL (≈ 3.48 µM) and the IC50 (SK-MEL-28 [3]) was 40 µg/mL (≈ 139 µM). It also gave an IC50 (DLD-1 (Homo sapiens) [4]) of 6 µg/mL and an IC50 (CAKI-1 (Homo sapiens) [5]) of 40 µg/mL (≈ 139 µM).

`CC(=O)Oc1ccc(COC(=O)N(CCCl)N=O)cc1` gave a T-C (Mus sp. [6]) of 3, a Survivial / total (Mus sp. [7]) of 0 and an IC50 (NCI-H23 [1]) of 6 µg/mL (≈ 20 µM). For the same compound, the ILS at 25 mg/kg (P388 [8]) was 4%, the “Net log cell kill” value (P388 [9]) was -0.3 and the Survivial / total (P388 [10]) was 0. It also gave an IC50 (SNB-7 [11]) of 30 µg/mL (≈ 99.8 µM), an IC50 (DLD-1 (Homo sapiens) [12]) of 20 µg/mL (≈ 66.5 µM) and an IC50 (CAKI-1 (Homo sapiens) [13]) of 20 µg/mL (≈ 66.5 µM). For the same compound, the IC50 (SK-MEL-28 (Homo sapiens) [14]) was 10 µg/mL (≈ 33.3 µM).

`O=NN(CCCl)C(=O)Oc1cncnc1` was tested, and the IC50 (DLD-1 [15]) was 40 µg/mL (≈ 173 µM), the IC50 (NCI-H23 [1]) was 2 µg/mL (≈ 8.67 µM) and the IC50 (SNB-7 [2]) was 6 µg/mL (≈ 26 µM). It also gave an IC50 (CAKI-1 (Homo sapiens) [16]) of 6 µg/mL and an IC50 (SK-MEL-28 (Homo sapiens) [17]) of 30 µg/mL (≈ 130 µM).

For `CC(=O)Oc1ccccc1COC(=O)N(CCCl)N=O`, the IC50 (SNB-7 [2]) was 6 µg/mL (≈ 20 µM), the IC50 (NCI-H23 [18]) was 10 µg/mL and the IC50 (DLD-1 (Homo sapiens) [19]) was 10 µg/mL (≈ 33.3 µM). It also gave an IC50 (CAKI-1 (Homo sapiens) [20]) of 30 µg/mL (≈ 99.8 µM) and an IC50 (SK-MEL-28 (Homo sapiens) [21]) of 20 µg/mL (≈ 66.5 µM).

`O=NN(CCCl)C(=O)Oc1cccnc1` showed an IC50 (NCI-H23 [22]) greater than 30 µg/mL, an IC50 (SNB-7 [11]) greater than 30 µg/mL and an IC50 (DLD-1 (Homo sapiens) [23]) greater than 30 µg/mL. The IC50 (CAKI-1 (Homo sapiens) [20]) was greater than 30 µg/mL and the IC50 (SK-MEL-28 (Homo sapiens) [17]) was greater than 30 µg/mL.

With `O=NN(CCCl)C(=O)OCc1ccc([N+](=O)[O-])cc1` the IC50 (NCI-H23 [1]) was 1 µg/mL (≈ 3.48 µM), the IC50 (SNB-7 [2]) was 1 µg/mL (≈ 3.48 µM) and the IC50 (DLD-1 (Homo sapiens) [4]) was 5 µg/mL. It also gave an IC50 (CAKI-1 (Homo sapiens) [16]) of 3 µg/mL and an IC50 (SK-MEL-28 (Homo sapiens) [24]) of 1 µg/mL.

`CC(=O)OCC1OC(OC(=O)N(CCCl)N=O)C(OC(C)=O)C(OC(C)=O)C1OC(C)=O` (stereo not given) was tested, and the IC50 (CAKI-1) was greater than 30 µg/mL, the IC50 (DLD-1 [25]) was 20 µg/mL (≈ 41.4 µM) and the IC50 (NCI-H23 [1]) was 3 µg/mL (≈ 6.21 µM). For the same compound, the IC50 (SK-MEL-28 [26]) was 10 µg/mL (≈ 20.7 µM) and the IC50 (SNB-7 [27]) was 10 µg/mL.

`Nc1ccn([C@@H]2O[C@H](CO)[C@@H](O)[C@@H]2O)c(=O)n1` [CYTARABINE] was tested, and the IC50 (SNB-7 [27]; read-out: IC50) was 1 µM, the IC50 (NCI-H23 [18]; read-out: IC50) was 1 µM and the IC50 (DLD-1 (Homo sapiens) [4]) was greater than 5 µM. For the same compound, the IC50 (CAKI-1 (Homo sapiens) [16]) was greater than 5 µM and the IC50 (SK-MEL-28 (Homo sapiens) [24]) was 1 µM.
